Source: PubChem (Sanford-Burnham Center for Chemical Genomics)
SUMO1-SIM PPI – modulators of SUMO1 protein-protein interactions, primary screen, biochemical, uHTS. Small ubiquitin-related modifier 1 (Homo sapiens), P63165. SUMO1 binding to a labelled peptide, TR-FRET, 1 h. inhibition, % at 20 µM. 360,000 compounds, 0.33% hits. AID 602429, 2012; in the data active = inhibition above about 37%
Scp-1 inhibitor – Scp-1 phosphatase inhibitors, primary screen, biochemical, colorimetric, uHTS. Recombinant Scp1, phosphopeptide, malachite green phosphate absorbance. 340,000 compounds, 0.88% hits. inhibition, % at 20 µM. AID 493091, 2011;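 active = inhibition above about 50% at 20 µM, limit read from the data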;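 also: plate controls were DMSO wells with enzyme for no effect and wells lacking enzyme for full effect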
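System: truncated SCP-1 phosphatase (76-261aa); medium: Tris acetate buffer pH 5.5 with MgCl2 and Tween-20; incubation: 45 min room-temperature reaction, 5 min colour, 30 min stabiliser; compound: single 20 µM dose, 1% DMSO; reagent: Phosphorylated 17-residue peptide substrate; read-out: % inhibition at 20 µM; technique: colorimetric free-phosphate detection, absorbance 630 nm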
LMPTP block – LMPTP phosphatase inhibitors, primary screen, biochemical, fluorescence intensity, uHTS; Low molecular weight phosphotyrosine protein phosphatase (Homo sapiens), P24666; recombinant LMPTP-A, OMFP fluorogenic substrate; inhibition, % at 20 µM; 360,000 compounds, 0.22% hits; AID 651560, 2012;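 active = compounds that cut the enzyme signal by at least half of the control window in the single-dose screen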;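 also: plate controls were DMSO wells with enzyme plus substrate for no effect and substrate without enzyme for full effect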
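Assay system: LMPTP-A enzyme. Input: 0.625 nM LMPTP-A final. Probe or stimulus: 400 µM OMFP. Compound dosing: single 20 µM dose. Schedule: 50 min dark incubation at room temperature. Detection: fluorescence intensity of OMFP turnover product. Read-out: percent inhibition versus substrate-only and uninhibited controls. Benchmarks: no-enzyme low control, uninhibited high control.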
STEP inh – STEP phosphatase inhibitors, primary screen, biochemical, fluorescence intensity, uHTS; inhibition, % at 20 µM; recombinant STEP, OMFP fluorogenic substrate; 360,000 compounds, 0.25% hits; AID 588621, 2011; Tyrosine-protein phosphatase non-receptor type 5 (Homo sapiens), P54829;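 active = inhibition at 20 µM, scaled per plate between control wells, above about 37%, limit read from the data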;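 also: 0% = DMSO with enzyme and substrate and 100% = substrate only without enzyme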
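material = STEP tyrosine phosphatase | reagent = fluorogenic phosphatase substrate OMFP at 25 µM final | doses = single compound dose of 20 µM, 1% DMSO final | schedule = 20 min reaction, room temperature, in the dark | measured by = fluorescence, 480/540 nm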
DNMT1 block – human DNMT1 methyltransferase inhibitors, primary screen, biochemical, molecular beacon, fluorescence, HinP1I cleavage, uHTS. inhibition (reported as % activation of signal), % at 10 µM. DNA (cytosine-5)-methyltransferase 1 (Homo sapiens), P26358. 360,000 compounds, 0.83% hits; in the data active = inhibition above about 50%
Target sequence (P26358 504-1616 limits assumed): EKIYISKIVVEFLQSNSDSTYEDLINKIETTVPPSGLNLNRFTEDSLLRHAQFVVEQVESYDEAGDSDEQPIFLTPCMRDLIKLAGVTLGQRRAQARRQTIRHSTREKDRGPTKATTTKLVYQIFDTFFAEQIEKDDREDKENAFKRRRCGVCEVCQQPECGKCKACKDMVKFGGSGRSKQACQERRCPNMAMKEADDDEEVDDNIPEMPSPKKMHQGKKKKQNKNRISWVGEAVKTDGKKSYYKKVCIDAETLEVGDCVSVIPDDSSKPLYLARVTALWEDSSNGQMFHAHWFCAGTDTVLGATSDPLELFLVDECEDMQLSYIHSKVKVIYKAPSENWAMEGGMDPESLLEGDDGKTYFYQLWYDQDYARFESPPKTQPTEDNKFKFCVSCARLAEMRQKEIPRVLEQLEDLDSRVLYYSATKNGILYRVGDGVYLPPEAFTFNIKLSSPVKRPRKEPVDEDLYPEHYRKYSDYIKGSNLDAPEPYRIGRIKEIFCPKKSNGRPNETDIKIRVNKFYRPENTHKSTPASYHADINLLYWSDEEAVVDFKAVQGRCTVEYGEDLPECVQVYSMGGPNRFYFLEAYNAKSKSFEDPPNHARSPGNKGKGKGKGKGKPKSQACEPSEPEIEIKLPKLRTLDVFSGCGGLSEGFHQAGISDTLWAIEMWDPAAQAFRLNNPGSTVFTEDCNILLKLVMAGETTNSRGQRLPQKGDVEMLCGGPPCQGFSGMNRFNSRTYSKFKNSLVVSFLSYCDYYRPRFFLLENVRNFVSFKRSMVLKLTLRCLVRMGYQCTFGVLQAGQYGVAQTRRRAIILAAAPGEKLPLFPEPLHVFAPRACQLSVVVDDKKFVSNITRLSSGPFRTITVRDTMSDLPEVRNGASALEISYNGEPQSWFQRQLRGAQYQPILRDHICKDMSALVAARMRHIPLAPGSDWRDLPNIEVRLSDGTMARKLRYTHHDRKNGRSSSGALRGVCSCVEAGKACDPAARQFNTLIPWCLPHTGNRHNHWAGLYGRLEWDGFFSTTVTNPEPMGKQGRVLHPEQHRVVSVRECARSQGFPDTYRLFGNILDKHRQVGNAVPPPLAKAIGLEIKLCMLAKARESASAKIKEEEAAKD
* = called active by the depositor; nt = not tested or not shown; + = active, no number. Only some compounds are listed: those with a hit (about 1.7% of all), similar ones and a draw of the others.

SMILES	SUMO1-SIM PPI	Scp-1 inhibitor	LMPTP block	STEP inh	DNMT1 block
N#Cc1ccc(NC(=O)c2sc3cc(C(F)(F)F)cnc3c2-c2cccs2)cc1	56*	-12	0	2	0
CN1C/C(=C/c2ccccc2[N+](=O)[O-])C(=O)/C(=C\c2ccccc2[N+](=O)[O-])C1	-12	7	0	1	-7
O=C(O)c1cnn(-c2nc(-c3ccc(Br)cc3)cs2)c1C(F)(F)F	10	-14	-2	2	-2
O=C(O)c1ccc(NC2=C/C(=N/S(=O)(=O)c3cccs3)c3ccccc3C2=O)cc1	65*	nt	9	5	97*
COc1ccccc1NC(=O)c1ccc(NC(=O)c2ccc(=O)[nH]c2)cc1	2	-6	-1	-1	1
O=C(Nc1ccc(-c2nc3ccccc3[nH]2)cc1)c1ccc2c(c1)OCO2	42*	1	7	5	18
CCn1c(C)cc(C=C2C(=O)c3ccccc3C2=O)c1C	-19	-7	4	0	-12
O=C1C(=Cc2cn(-c3ccccc3)nc2-c2ccc(OCc3ccccc3)cc2)SC(=S)N1CCS(=O)(=O)O	90*	nt	88*	10	-59
COC(=O)[C@]1(Cc2ccccc2)N[C@H](CN(C)C(=O)c2ccc(C(C)(C)C)cc2)[C@@H]2C(=O)N(Cc3ccccc3)C(=O)[C@@H]21	9	4	3	3	-2
COc1ccc(C(=O)Nc2cc(C)on2)c(OC)c1	-5	1	-1	0	2
COc1cc(OC)cc(C(=O)OCC(=O)Nc2nnc(-c3ccccc3)o2)c1	3	-11	0	4	0
CCOc1ccc(C(=O)NCC(=O)N2CCCC2)cc1	1	10	-1	1	1
CCc1ccc(N=C2NC(=O)/C(=C/c3cc(OC)c(OC)c(OC)c3)S2)cc1	20	-3	1	1	2
NC(=O)C1CCN(CC(=O)Nc2cc(S(=O)(=O)N3CCOCC3)ccc2N2CCCC2)CC1	-2	-5	-1	1	1
Cc1nnc(N=c2ssnc2Cl)o1	-5	12	55*	14	-10
CCN(CC)C1=CC2=CC(=C(C#N)C#N)CCC2CC1 (configuration not stated)	17	1	4	-231	+
O=C(O)c1cc(-c2ccc(-c3ccc(F)cc3)o2)nc2ccccc12	-9	3	-2	4	4
COc1ccc(Nc2nc(N)nc(CSC(=S)N3CCN(C)CC3)n2)cc1	50*	-6	-1	1	1
Fc1cccc2sc(Nc3nnc(-c4ccccc4)o3)nc12	12	51*	32	8	-1
Cc1cc(C)cc(OCC(=O)Nc2cnn(CCCC(=O)O)c2)c1	0	-7	-1	-1	1
O=C(O)C(O)c1ccco1 (configuration not stated)	5	77*	31	53*	92*
COc1ccc(/C=N\NC(=O)c2cc(O)c(O)c(O)c2)cc1COc1ccc(C(=O)OCC(C)C)cc1	16	51*	12	6	-14
C=CCN(CC=C)Cc1c(O)ccc2c1oc(=O)c1ccccc12	16	56*	5	2	55*
COc1ccc(NS(=O)(=O)c2cccc(C(=O)NN=Cc3cc(Br)c(O)c(Br)c3)c2)cc1	-2	-15	7	3	-3
Cc1ccc(NCCN(C)C)c2c(=O)c3cc(O)ccc3sc12	-48	7	11	1	57*
SMILES	SUMO1-SIM PPI	Scp-1 inhibitor	LMPTP block	STEP inh	DNMT1 block
Cc1ccc(N=C2NC(=O)/C(=C\c3ccco3)S2)cc1	-7	7	2	-5	45
Cc1ccccc1CN1C(=O)C(C)Sc2ccc(-c3ccco3)cc21 (configuration not stated)	6	nt	1	2	58*
CCCCNc1c2c3c(cccc3n(C)c1=O)C(=O)c1ccccc1-2	-57	-8	-6	-210	192*
C/C(CC1CC(COCC(C)C)OC1=O)=N\Nc1nc(-c2ccccc2)cs1 (configuration not stated)	2	-4	1	0	-18
COc1ccc(CNc2nc(NCc3ccc(OC)cc3)c3[nH]cnc3n2)cc1	3	12	78*	-1	4
COc1ccc(CCn2c(C3CCCCC3)nc3c(c(=O)c4ccccc4n3C)c2=O)cc1	34	1	104*	98*	7
NC(=O)c1nsc(C(=O)N(CC(=O)NCc2ccco2)c2ccccc2F)c1N	50*	-3	-1	0	2
COCC(=O)N/N=C/c1ccc(Sc2nc3ccccc3s2)o1	-27	-7	-1	-2	5
Cc1cc(=O)oc2cc(OCc3ccc(C(=O)OCC(=O)NC4CCS(=O)(=O)C4)cc3)ccc12 (configuration not stated)	57*	50	13	6	20
CSc1ccccc1NC(=O)CN(C)C(=O)COc1ncnc2ccccc12	-4	0	-1	3	2
CC1Sc2ccc(C#N)cc2N(Cc2cccc(C(F)(F)F)c2)C1=O (configuration not stated)	2	nt	1	0	10
Cn1nc(C(F)(F)F)c(C(=O)Nc2ccc(Cl)cc2)c1Cl	41*	3	-1	-5	3
CC(C)OCCCNc1nc(-c2ccccc2)nc2ccccc12	5	-1	56*	3	6
Cc1cc(=O)n2ncnc2n1COCCO	3	3	1	2	2
CC(C)CCN1C(=O)c2cccc3c(N)ccc(c23)C1=O	-90	-7	-5	-114	122*
Nc1ccc2c(c1)C(=O)C(=O)c1ccccc1-2	48*	5	48	59*	120*
Cc1cc(N2CCC(C)CC2)nc2cccc(O)c12	2	1	62*	-1	-13
CC1(C(=O)Nc2cnc3ccccc3c2)CCN1CCOc1ccccc1 (configuration not stated)	0	nt	-1	1	3
O=C(NCc1ccccc1Br)c1cccc2c1C(=O)c1ccc(N3CCC(Cc4ccccc4)CC3)cc1S2(=O)=O	-3	-11	3	-1	21
O=C1/C(=C\c2cc(Br)cc(Br)c2O)SC(=S)N1Cc1ccccc1	18	7	10	10	65*
Cc1c2cc[n+](CCN3CCCCC3)cc2c(C)c2c1[nH]c1ccc(O)cc12	92*	-10	48	5	1
O/C=c1\ccc2cccc3nc(C(F)(F)F)nc1c23	-13	12	33	1	50*
